Here are results for one compound from publication PMC9890135 (Molecular Cancer Therapeutics, 2022).

In test [1] the target is T1, AXL (Homo sapiens, UniProt P30530).
T1 sequence (P30530 26-894): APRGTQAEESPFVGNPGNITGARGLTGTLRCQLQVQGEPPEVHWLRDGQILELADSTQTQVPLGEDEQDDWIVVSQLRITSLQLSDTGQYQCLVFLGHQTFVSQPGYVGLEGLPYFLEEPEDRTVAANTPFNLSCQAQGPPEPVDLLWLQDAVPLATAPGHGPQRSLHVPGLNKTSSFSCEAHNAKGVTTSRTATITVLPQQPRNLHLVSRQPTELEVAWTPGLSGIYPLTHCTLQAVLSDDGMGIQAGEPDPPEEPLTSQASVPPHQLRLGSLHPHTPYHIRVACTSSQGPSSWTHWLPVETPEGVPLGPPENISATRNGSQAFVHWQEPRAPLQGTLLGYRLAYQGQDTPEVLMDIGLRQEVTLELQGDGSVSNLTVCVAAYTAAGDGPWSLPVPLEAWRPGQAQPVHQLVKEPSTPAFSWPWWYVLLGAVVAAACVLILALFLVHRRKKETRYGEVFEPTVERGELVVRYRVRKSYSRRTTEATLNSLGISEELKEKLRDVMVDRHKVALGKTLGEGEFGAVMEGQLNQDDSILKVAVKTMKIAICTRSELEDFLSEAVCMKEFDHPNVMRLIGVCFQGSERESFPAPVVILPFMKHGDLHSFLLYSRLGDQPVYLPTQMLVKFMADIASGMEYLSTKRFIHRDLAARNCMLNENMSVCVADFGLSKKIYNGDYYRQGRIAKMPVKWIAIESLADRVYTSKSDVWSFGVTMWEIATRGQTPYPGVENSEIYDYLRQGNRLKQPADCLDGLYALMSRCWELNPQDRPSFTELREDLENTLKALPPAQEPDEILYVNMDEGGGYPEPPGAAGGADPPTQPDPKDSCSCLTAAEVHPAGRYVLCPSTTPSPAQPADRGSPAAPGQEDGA
Put plainly: Inhibition of receptor phosphorylation, ELISA, A-172 cells/GAS6. It counts as cell-based. A general note: ELISA stands for enzyme-linked immunosorbent assay.

Test [2] has as its system Hs 746T tumors. Put plainly: Hs 746T xenograft tumor growth. It counts as in vivo, mice. As to conditions: 12 days, oral. A digest of the protocol: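 Human tumour cells inoculated into the rear flank. Mice randomised at mean volumes of ~200 mm3 (Hs 746T), ~120 mm3 (MDA-MB-231), ~100 mm3 (NCI-H441) or ~90 mm3 (SNU-5). Oral gavage once daily with test compound or vehicle. Tumour volume and body weight measured at least twice weekly. […], using mean volumes at extraction and dosing start.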

Test [3] concerns MC38 tumors. Put plainly: MC38 syngeneic tumor model, XL092 and ICI combination studies. In kind it is in vivo, mice. Conditions: XL092 3 mg/kg orally once a day, anti-PD-1 5 mg/kg twice a week for 2 weeks i.p., 35 days.
The test system of test [4] is panel of 405 protein kinases. Put plainly: KinaseProfiler 33P radiometric kinase assay, panel. It counts as biochemical. The essentials:
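Radiometric 33P-phosphoryl transfer assay measuring catalytic activity of recombinant active kinase domains across the profiling panel.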

Broadly, the IC50 is the concentration at which inhibition is half-maximal. A high value points to a need for much substance. Compound `CNC(=O)c1cc2c(Oc3ccc(NC(=O)C4(C(=O)Nc5ccc(F)cc5)CC4)cc3)ccnc2cc1OC` [XL092] yielded an IC50 in test [1] of 3.89 ± 1.61 nM. Also, the Tumor growth inhibition in test [2] (1 mg/kg/day) came out at 10.1%; in test [2] (3 mg/kg/day), 35.6%; in test [2] (10 mg/kg/day) it was 70.2%; in test [2] (30 mg/kg/day), 94.9%. The “TGI compared with vehicle” value in test [3] is on record as “significant TGI”. Further, the “activity against serine or threonine kinases” value in test [4] (kinase profiling) is “No activity”. Also, in test [4] (single concentration of 1 μmol/L, panel of 405 protein kinases), the “inhibition of additional RTKs and TKs” value is at least 70%.
